# Molecular target: T1, OR1A2 (Homo sapiens) (UniProt Q9Y585)
# T1 sequence (whole entry): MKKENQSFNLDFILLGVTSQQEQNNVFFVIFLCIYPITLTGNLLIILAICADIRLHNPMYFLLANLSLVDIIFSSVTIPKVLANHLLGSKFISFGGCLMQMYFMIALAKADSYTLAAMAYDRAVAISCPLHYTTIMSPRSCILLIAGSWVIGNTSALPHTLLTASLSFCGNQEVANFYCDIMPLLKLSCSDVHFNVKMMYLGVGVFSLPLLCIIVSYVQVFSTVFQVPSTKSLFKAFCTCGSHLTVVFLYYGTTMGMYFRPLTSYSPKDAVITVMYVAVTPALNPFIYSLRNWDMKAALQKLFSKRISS
# Conditions: stereoisomer not certain
# How it was run: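 Values were gathered from published papers (main text and supplementary material), with extra details requested from the original authors when needed, and checked for typos and inconsistencies. Each receptor–molecule pair is called responsive (active) if the original authors judged the measured signal statistically different from baseline, and non-responsive (inactive) otherwise. Assay methods varied by source, often transient mammalian cell-line luciferase assays. Recorded details include cell line, G-protein, co-transfected protein and tags.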
row,Compound,odorant receptor agonist call
1,C=C(C)C1CC=C(C)C(O)C1 (centres undefined),active
2,CCc1nccnc1CC,inactive
3,CCCCCCCCO,active
4,CC(=O)OCCC(C)C,inactive
5,COc1ccccc1,inactive
6,CC=CC(=O)C1=C(C)CCCC1(C)C,inactive
7,CCCC(C)C=O (centres undefined),inactive
8,C=C(C)C1CC=C(C)C(OC(C)=O)C1 (centres undefined),inactive
9,C=CC(C)(O)CCC=C(C)CCC=C(C)C (centres undefined),active
10,CCCCS,inactive
11,CCCCC(=O)O,inactive
12,C=CC(=O)CCCCC,active
13,CC1CCC(C(C)C)C(=O)C1 (centres undefined),inactive
14,CCCCCO,inactive
15,CCCCCCO,inactive
16,CCCCCCCO,inactive
17,CC1(C)C2CC=C(C=O)C1C2 (centres undefined),inactive
18,CC(=O)C=CC1=C(C)CCCC1(C)C,active
19,CCC=CCCC=CC=O,inactive
20,CCCCCC=O,inactive
21,C1CCNC1,inactive
22,Cc1cnccn1,inactive
23,CC=CC(=O)C1=C(C)C=CCC1(C)C,inactive
24,CCC=CCCCCCC=O,active
25,CC(C)=CCCC(C)=CCCC(C)=CCO,inactive
26,CC(C)=CCCC(C)CCO (centres undefined),active
27,O=C([O-])CCCCC(=O)[O-].[H+].[H+],inactive
28,CCCCCCCCC(=O)O,inactive
29,CCCCCCCCCO,inactive
